Experimental data from ChEMBL document CHEMBL4602607, “Hit-to-Lead Optimization of Benzoxazepinoindazoles As Human African Trypanosomiasis Therapeutics” (J Med Chem, 2020).

Experiments:
[1] = Intrinsic clearance in rat hepatocytes assessed per 10^6 cells by LC-MS/MS analysis; type: ADME, cell-based, Hepatocyte
How it was run: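 Rat hepatocyte incubation, samples analysed by LC/MS/MS; intrinsic clearance reported in µL/min/1 million cells.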

[2] = Distribution coefficient, logD of compound; type: physicochemical; conditions: octanol/water
[3] = Ratio of drug concentration in brain to blood in NMRI mouse at 10 mg/kg, ip measured at 0.5 hrs by LC-MS/MS analysis; type: ADME, organism-based; conditions: brain and blood, read-out: BBR
in vivo = conditions: NMRI, mouse, ip, 10 mg/kg
[4] = Intrinsic clearance in human liver microsomes assessed per mg protein by LC-MS/MS analysis; type: ADME, Microsome
[5] = Half life in NMRI mouse at 10 mg/kg, ip measured up to 24 hrs by LC-MS/MS analysis; type: ADME, organism-based; conditions: in vivo
[6] = Cmax in NMRI mouse at 10 mg/kg, ip measured up to 24 hrs by LC-MS/MS analysis; type: ADME, organism-based; parameters: dose 10 mg/kg, route intraperitoneal; conditions: in vivo
[7] = Ratio of drug concentration in brain to blood in NMRI mouse at 10 mg/kg, ip measured at 4 hrs by LC-MS/MS analysis; type: ADME, organism-based; conditions: brain and blood, read-out: BBR

In the case of `Nc1cccc(-c2cc3c4c(n[nH]c4c2)Nc2ccccc2O3)n1`, the hepatocyte CLint [1] is reported as 220 µL/min/10^6 cells and the logD [2] is reported as 3.7.

With `CCOc1cc(-c2ccnc(N)n2)cc2[nH]nc(N)c12` the Kp at 0.5 h [3] was 0.155, the Tmax at 24 h (in vivo) was 15 to 300 min and the CLH [4] was 25 µL/min. It also gave a t1/2 [5] of 53.6 min, a Cmax [6] of 3603 ng/mL and a logD [2] of 1.7. For the same molecule, the Kp at 4 h [7] was 0.214.

With `CCNc1cc(-c2cc3c4c(n[nH]c4c2)Nc2ccccc2O3)nc(N)n1` the hepatocyte CLint [1] was 26 µL/min/10^6 cells.

Molecule `CN1CCN(c2cc(-c3cc4c5c(n[nH]c5c3)Nc3ccccc3O4)nc(N)n2)CC1` has a hepatocyte CLint [1] of 16 µL/min/10^6 cells and a logD [2] of 3.4.

With `CN(C)c1cc(-c2cc3c4c(n[nH]c4c2)Nc2ccccc2O3)nc(N)n1` the hepatocyte CLint [1] was 44 µL/min/10^6 cells and the logD [2] was > 4.4.

`Cn1nc2c3c(cc(-c4ccnc(N)n4)cc31)Oc1ccccc1N2` showed a Kp at 0.5 h [3] of 2.39, a Tmax at 24 h (in vivo) of 15 to 300 min and a hepatocyte CLint [1] of 12 µL/min/10^6 cells. The t1/2 [5] was 63.6 min, the Cmax [6] was 615 ng/mL and the logD [2] was > 4.3. For the same molecule, the Kp at 4 h [7] was 2.12.

For `CN(C)c1nccc(-c2cc3c4c(n[nH]c4c2)Nc2ccccc2O3)n1`, the hepatocyte CLint [1] was 29 µL/min/10^6 cells and the logD [2] was > 3.9.

`Nc1nccc(-c2cc3c4c(n[nH]c4c2)N[C@@H]2CCC[C@H]2O3)n1` showed a hepatocyte CLint ([1]; read-out: CLH) of 52 µL/min/1e6 cells and a logD ([2]; read-out: logD) of 2.8.

In the case of `c1ccc2c(c1)Nc1n[nH]c3cccc(c13)O2`, the hepatocyte CLint [1] is reported as 47 µL/min/10^6 cells and the logD ([2]; read-out: logD) is reported as > 4.

Work on `Nc1ccnc(-c2cc3c4c(n[nH]c4c2)Nc2ccccc2O3)n1` yielded a hepatocyte CLint [1] of 56 µL/min/10^6 cells and a logD [2] of 4.1.

With `Nc1nc(-c2cc3c4c(n[nH]c4c2)Nc2ccccc2O3)cc(N2CCCCC2)n1` the hepatocyte CLint [1] was 25 µL/min/10^6 cells and the logD [2] was 4.6.

In the case of `CNc1cc(-c2cc3c4c(n[nH]c4c2)Nc2ccccc2O3)nc(N)n1`, the hepatocyte CLint [1] is reported as 45 µL/min/10^6 cells and the logD [2] is reported as > 4.2.

`Nc1cc(-c2cc3c4c(n[nH]c4c2)Nc2ccccc2O3)ncn1` gave a hepatocyte CLint [1] of 73 µL/min/10^6 cells and a logD [2] of 3.8.

`CNc1nccc(-c2cc3c4c(n[nH]c4c2)Nc2ccccc2O3)n1` gave a hepatocyte CLint [1] of 45 µL/min/10^6 cells and a logD [2] of 3.8.

In the case of `COCc1cc(-c2cc3c4c(n[nH]c4c2)Nc2ccccc2O3)nc(N)n1`, the hepatocyte CLint [1] is reported as 41.4 µL/min/10^6 cells.

In the case of `c1ccc2c(c1)Nc1n[nH]c3cc(-c4ccncn4)cc(c13)O2`, the hepatocyte CLint [1] is reported as 68 µL/min/10^6 cells and the logD [2] is reported as 3.5.

`CC(C)Nc1cc(-c2cc3c4c(n[nH]c4c2)Nc2ccccc2O3)nc(N)n1` gave a hepatocyte CLint [1] of 32 µL/min/10^6 cells and a logD [2] of 4.9.
